Source: PubChem BioAssay (Johns Hopkins Ion Channel Center)
TRPC6 activator: mouse TRPC6 channel activators, primary screen, cell-based, HEK293, membrane potential dye; AID 2550, 2010; Short transient receptor potential channel 6 (Mus musculus), Q61143; hit rate 0.13% among 310,000; B-score at 10 µM; HEK293-TRPC6 membrane potential dye fluorescence; hits give high values;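 active = B-score of the integrated fluorescence ratio above library mean plus 3 SD, and starting fluorescence ratio within library mean plus 5 SD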;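 note: higher score means more depolarization so channel activation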
Target sequence (Q61143 whole entry, looked up): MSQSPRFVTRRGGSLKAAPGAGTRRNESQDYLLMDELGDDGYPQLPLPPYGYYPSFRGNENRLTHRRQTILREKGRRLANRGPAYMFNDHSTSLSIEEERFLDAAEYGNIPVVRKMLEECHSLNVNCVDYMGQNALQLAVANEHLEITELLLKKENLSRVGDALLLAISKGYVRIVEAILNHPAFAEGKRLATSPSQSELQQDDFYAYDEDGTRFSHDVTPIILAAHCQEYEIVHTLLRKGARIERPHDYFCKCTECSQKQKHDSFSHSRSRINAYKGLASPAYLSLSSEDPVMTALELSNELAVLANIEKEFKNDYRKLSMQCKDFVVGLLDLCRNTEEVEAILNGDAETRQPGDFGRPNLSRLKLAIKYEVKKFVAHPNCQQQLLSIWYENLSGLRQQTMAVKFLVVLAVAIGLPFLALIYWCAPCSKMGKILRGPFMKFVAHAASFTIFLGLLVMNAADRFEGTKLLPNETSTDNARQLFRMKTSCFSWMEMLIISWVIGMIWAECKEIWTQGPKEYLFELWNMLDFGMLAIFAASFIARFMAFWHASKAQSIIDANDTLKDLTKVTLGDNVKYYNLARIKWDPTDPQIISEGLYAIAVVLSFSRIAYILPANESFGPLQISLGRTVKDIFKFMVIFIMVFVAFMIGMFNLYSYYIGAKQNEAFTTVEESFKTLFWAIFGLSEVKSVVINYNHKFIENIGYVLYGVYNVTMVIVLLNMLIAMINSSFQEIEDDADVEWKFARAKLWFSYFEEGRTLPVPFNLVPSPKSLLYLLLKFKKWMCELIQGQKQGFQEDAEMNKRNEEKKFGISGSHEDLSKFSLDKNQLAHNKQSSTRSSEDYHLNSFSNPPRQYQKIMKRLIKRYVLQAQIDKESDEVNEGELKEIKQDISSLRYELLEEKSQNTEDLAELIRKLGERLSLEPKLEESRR
TRPC4 agonist: activators of mouse TRPC4 channel, primary screen, Fluo4 calcium, HEK293 TRPC4beta/mu-opioid cells | Short transient receptor potential channel 4 (Mus musculus), Q9QUQ5 | Fluo4 calcium fluorescence; hits give high values | B-score at 10 µM | hit rate 0.49% among 310,000 | AID 2237, 2010;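 active = B-score above 5 SD of library B-scores, and initial fluorescence ratio not above library mean plus 5 SD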;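 note: positive B-score marks a calcium rise read as TRPC4 activation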
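System – HEK293 cells stably co-expressing mouse TRPC4beta and mu-opioid receptor · Signal – Fluo4 calcium-sensitive dye fluorescence, kinetic, 1 Hz baseline · Benchmarks – buffer (low) and maximal DAMGO (high) · Read-out – B score of integrated fluorescence ratio per well · Incubation – dye loading 45 min room temperature, 110 s kinetic read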
TRPC4 PAM: positive allosteric modulators of TRPC4, primary screen, cell-based, mouse TRPC4beta, HEK293 mu-opioid, Fluo-4 calcium; hit rate 0.42% among 310,000; Short transient receptor potential channel 4 (Mus musculus), Q9QUQ5; B-score at 10 µM; DAMGO EC20, Fluo-4 Ca2+ flux; hits give high values; AID 2227, 2009;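 active = B-score of calcium response area above 5 SD of library B-scores, with initial fluorescence ratio within 5 SD of library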;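 note: B-score of integrated fluorescence ratio over time as area under calcium response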
TRPC6 inh: mouse TRPC6 channel inhibitors, primary screen, cell-based, HEK293, membrane potential dye. hit rate 1.1% among 310,000. ACh-evoked depolarization; hits give low values. Short transient receptor potential channel 6 (Mus musculus), Q61143. B-score at 10 µM;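 active = B-score under library mean minus 3 SD, initial fluorescence not abnormally high, positive integrated signal ratio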;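 note: B-score derived from integrated fluorescence ratio over the kinetic read; more negative B-score means stronger inhibition of depolarization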
TRPC4 block: inhibitors of mouse TRPC4 channel, primary screen, Fluo4 calcium, HEK293 TRPC4beta/mu-opioid cells. B-score at 10 µM. DAMGO-evoked Fluo4 calcium flux; hits give low values. Short transient receptor potential channel 4 (Mus musculus), Q9QUQ5. hit rate 0.39% among 300,000. AID 2247, 2010;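 active = B-score over 3 SD under the library average, no early fluorescence shift, positive overall ratio signal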
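Signal: kinetic Fluo4 fluorescence imaging of calcium influx. Material: stable TRPC4beta/mu-opioid receptor HEK293 cells. Probe or stimulus: DAMGO in two steps, submaximal then maximal.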
TRPC4 sel inh 2: second selectivity test of TRPC6 inhibitors: effect on mouse TRPC4 | inhibition, % at 10 µM | hit rate 42% among 920 | HEK293 TRPC4/MOR, membrane potential dye fluorescence; channel activated by saturating DAMGO dose | shares compounds with TRPC6 inh | AID 2776;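 active = compounds whose fluorescence signal differed from control wells by over 3 SD, either direction, in both duplicate plates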
TRPC4 spec: mouse TRPC4 modulation by TRPC6 hits, confirmation, selectivity assay for TRPC6 inhibitor project, cell-based, HEK293 TRPC4/mu-opioid, membrane potential dye | shares compounds with TRPC6 inh | membrane potential fluorescence | activity change, negative = inhibition, % at 10 µM | hit rate 61% among 920 | AID 2777, 2010;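 active = rise or fall in signal beyond 3 SD of buffer-only wells in both replicate plates, either sign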;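 note: integrated kinetic ratio of fluorescence range over baseline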
HEK293 MPD ctr 2-1: nonspecific membrane potential effects, parental HEK293, confirmation, counter-screen for TRPC6 inhibitor project, cell-based, second counter screen | shares compounds with TRPC6 inh | parental HEK293 membrane potential dye fluorescence; maximal acetylcholine challenge after compound addition | signal change vs control, % at 10 µM | hit rate 31% among 920;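 active = membrane potential signal moving either way by over 3 SD of the maximum-effect control, in both duplicate plates, meaning non-specific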
HEK293 MPD ctr-1: membrane potential modulation in parental HEK293, confirmation, counter-screen for TRPC6 inhibitor project, cell-based; shares compounds with TRPC6 inh; parental HEK293 membrane potential dye fluorescence; membrane potential signal change, % at 10 µM; hit rate 60% among 920; AID 2780, 2010;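 active = membrane potential signal shifting up or down by more than 3 SD of buffer-only wells, on both duplicate plates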
HEK293 MPD ctr-2: parental HEK293 membrane potential modulation, confirmation, counter-screen for TRPC6 modulator project, cell-based; shares compounds with TRPC6 inh; membrane potential dye fluorescence; membrane potential signal change, % at 10 µM; hit rate 51% among 2,400;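 active = membrane potential signal moves up or down beyond 5 SD from buffer-only wells, on both duplicate plates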
HEK293 MPD ctr 2-2: second counter-screen for TRPC6 modulators: effect in parental HEK293 cells; shares compounds with TRPC6 inh; membrane potential dye fluorescence; after compound, maximal acetylcholine stimulation; inhibition, % at 10 µM; hit rate 14% among 2,400;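 active = membrane potential signal drops by more than 5 SD from the mean control signal, in both duplicate plates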;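 note: plate controls were acetylcholine ECmax control wells for no effect and buffer only wells for full effect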
TRPC4/MOR mod: TRPC4 modulation by TRPC6 hit compounds, confirmation, selectivity assay for TRPC6 modulator project, cell-based, HEK293 TRPC4/mu-opioid, membrane potential dye, mouse; shares compounds with TRPC6 inh; membrane potential fluorescence; percent change from control (negative = decrease, positive = increase), % at 10 µM; hit rate 69% among 2,400; AID 488927, 2010;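 active = membrane potential signal moved up or down beyond 5 SD of buffer control wells, in both duplicate plates, actives on both sides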;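 note: plate controls were assay buffer wells for no effect and DAMGO maximal-effect wells for full effect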
TRPC4 ctr inh 2: second selectivity test of TRPC6 modulators against mouse TRPC4; AID 488928; shares compounds with TRPC6 inh; inhibition, % at 10 µM; HEK293 TRPC4/mu-opioid, membrane potential dye fluorescence; stimulated with maximal-effect DAMGO; hit rate 55% among 2,400;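 active = drop in membrane potential signal beyond 5 SD of the control wells in both duplicate plates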;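 note: TRPC4 counter screen for TRPC6 hits run under conditions tuned for TRPC6 not TRPC4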
TRPC6 block conf: mouse TRPC6 channel inhibitors, confirmation, HEK293 cells, membrane potential dye, duplicate. shares compounds with TRPC6 inh. ACh-evoked depolarization. inhibition, % at 10 µM. hit rate 43% among 3,300. AID 488960, 2010;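 active = fluorescence ratio falls more than 5 SD below the full-stimulation control mean, in both duplicate runs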;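 note: integrated fluorescence ratio of peak minus minimum over baseline after agonist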
TRPC6 act confirm: mouse TRPC6 channel activators, confirmation, HEK293 cells, membrane potential dye, duplicate. AID 488961, 2010. activation, % at 10 µM. hit rate 11% among 2,800. HEK293-TRPC6 membrane potential dye fluorescence, FDSS. shares compounds with TRPC6 inh;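 active = ratio signal rise beyond 5 SD above unstimulated control wells' mean, seen in both duplicate runs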;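 note: plate controls were buffer EC0 wells for no effect and acetylcholine ECmax response for full effect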
Starred values were filed as active, the others as inactive; i = inactive; . = no result given. This is a sample that favours compounds with a hit; in the whole collection about 2.3% have one here.

SMILES | TRPC6 activator | TRPC4 agonist | TRPC4 PAM | TRPC6 inh | TRPC4 block | HEK293 MPD ctr-2 | HEK293 MPD ctr 2-2 | TRPC4/MOR mod | TRPC4 ctr inh 2 | TRPC6 block conf | TRPC6 act confirm | others
COC(=O)C1CC(=O)N(Cc2ccccc2)C1 (centres undefined) | i | i | i | i | i | . | . | . | . | . | .
CC[N+](C)(C)CCN(Cc1ccc(Cl)cc1)c1ccccn1 | i | i | i | -6.4* | i | i | i | i | i | i | i
CCc1nc2ccc(F)cc2c(C(=O)NC2CCCCC2C)c1C (centres undefined) | 14* | i | i | i | i | 428%* | i | 86%* | 44%* | . | 171%*
CC(C)=CCC12Oc3cc(O)ccc3C1(O)Oc1cc(O)c([C@H]3C=C(C)CC(c4ccc(O)cc4O)[C@H]3C(=O)c3ccc(O)cc3O)c(O)c1C2=O (some centres undefined) | i | i | i | i | i | . | . | . | . | . | .
NCCSc1c(-c2ccc(F)cc2)[nH]c2ccccc12 | i | i | i | -6* | i | i | i | i | 83%* | 77%* | i
Cc1cc(C)n(-c2nc(NCCC(C)C)c3c4c(sc3n2)COC(C)(C)C4)n1 | i | i | i | i | i | . | . | . | . | . | .
c1ccc(Cn2c(-c3ccccc3)c[n+]3c2SCCC3)cc1 | i | i | i | -9.9* | i | . | . | . | . | 68%* | i | TRPC4 sel inh 2=i;TRPC4 spec=i;HEK293 MPD ctr 2-1=40%*;HEK293 MPD ctr-1=i
COc1ccc2occ(C(=O)c3coc4ccc(O)c(CN(C)C)c34)c2c1 | i | i | i | -13* | i | -146%* | i | -34%* | 84%* | 67%* | i
CCn1nccc1C(=O)Nc1nc2ccccc2n1CCN1CCCCC1 | i | i | i | -6.8* | i | . | . | . | . | i | i | TRPC4 sel inh 2=68%*;TRPC4 spec=-11%*;HEK293 MPD ctr 2-1=i;HEK293 MPD ctr-1=i
CCOC(=O)C1CCCN(CC(=O)Nc2c(F)c(F)c(F)c(F)c2F)C1 (centres undefined) | i | i | i | i | i | . | . | . | . | . | .
COc1ccccc1N1CCN(C2=Nc3cccc4cccc2c34)CC1 | i | i | i | -8.7* | i | -214%* | 79%* | -45%* | 84%* | 60%* | i
COc1ccc(CSC2=NCCN2)cc1Br | i | i | i | i | i | . | . | . | . | . | .
Cc1ccc(NC2=C(N3CCOCC3)C(=O)c3ccccc3C2=O)cc1 | i | i | i | -5.5* | i | i | i | -31%* | 78%* | i | i
Cc1ccc(C)c(NC(=O)CCc2nnc3ccc(N4CCCC4)nn23)c1 | i | i | i | i | i | . | . | . | . | . | .
COc1ccc(Cl)c2sc(N3CCN(C(C)=O)CC3)nc12 | i | i | i | i | i | . | . | . | . | . | .
CCCOc1ccc(/C=C/C(=O)N2CCOCC2)cc1 | i | i | i | i | i | . | . | . | . | . | .
COC(=O)/C=C1/SC(=NC(=O)c2ccc(Cl)cc2)NC1=O | 14* | i | i | i | i | 134%* | i | 20%* | i | i | 56%*
CCOc1c(OC)ccc2c3c(c(=O)oc12)CCCC3 | i | i | i | i | i | . | . | . | . | . | .
COc1cccc2oc3ccc(C#CC4(N)CCCCC4)cc3c(=O)c12 | i | i | i | -11* | i | . | . | . | . | i | i | TRPC4 sel inh 2=68%*;TRPC4 spec=i;HEK293 MPD ctr 2-1=237%*;HEK293 MPD ctr-1=i
Fc1cccc(-c2nnn3c2nc(Cl)c2ccccc23)c1 | i | i | i | i | i | . | . | . | . | . | .
CCN(CC)CCn1c(C)nc2ccccc21 | i | i | i | i | i | . | . | . | . | . | .
CCC(=O)n1nc(-c2cccnc2)nc1NCc1ccc(OC)cc1 | i | i | i | i | i | . | . | . | . | . | .
CC(C)c1ccc(S(=O)(=O)/N=C2\C=C(NS(=O)(=O)c3ccccc3)C(=O)c3ccccc32)cc1 | i | i | i | -5.3* | -13* | -170%* | 64%* | -30%* | 80%* | 68%* | i
COCCOC(=O)C1=C(C)NC(=O)NC1c1cccc2ccccc12 (centres undefined) | i | i | i | i | i | . | . | . | . | . | .
COc1ccc(OCC(=O)Nc2ccccc2N2CCCCC2)cc1 | i | i | i | i | i | . | . | . | . | . | .
